This is a sample that favours compounds with a hit; in the whole collection about 2.4% have one here.
S1P4 agonist = activates the human S1P4 receptor | AID 1509 | hit rate 0.35% among 220,000 | O95977 | activation, % at 4.98 µM | S1P4-expressing cell line, agonist reporter assay; in the data active = activation above about 11%;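 also: 0% = DMSO vehicle and 100% = reference agonist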
NPY2 pot ag = potentiators or agonists of human neuropeptide Y receptor Y2; P49146; hit rate 0.45% among 220,000; activation, % at 3.6 µM; cells expressing NPY-Y2, potentiator/agonist read-out; in the data active = activation above about 27%;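 also: cells stimulated with NPY near EC25 plus isoproterenol at EC100; 0% = vehicle plus submaximal agonist and 100% = vehicle plus saturating agonist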
NPY-Y1 PAM-ag = potentiates or activates human NPY-Y1 receptor. P25929. NPY-Y1 expressing cells, potentiator/agonist activation. activation, % at 3.6 µM. hit rate 0.37% among 220,000. AID 1304; in the data active = activation above about 33%, passing the limit was not always enough;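 also: cells stimulated with NPY at EC10 then isoproterenol at EC100; 0% = low agonist plus stimulus and 100% = saturating agonist plus stimulus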
Target sequence (P25929 whole entry, looked up): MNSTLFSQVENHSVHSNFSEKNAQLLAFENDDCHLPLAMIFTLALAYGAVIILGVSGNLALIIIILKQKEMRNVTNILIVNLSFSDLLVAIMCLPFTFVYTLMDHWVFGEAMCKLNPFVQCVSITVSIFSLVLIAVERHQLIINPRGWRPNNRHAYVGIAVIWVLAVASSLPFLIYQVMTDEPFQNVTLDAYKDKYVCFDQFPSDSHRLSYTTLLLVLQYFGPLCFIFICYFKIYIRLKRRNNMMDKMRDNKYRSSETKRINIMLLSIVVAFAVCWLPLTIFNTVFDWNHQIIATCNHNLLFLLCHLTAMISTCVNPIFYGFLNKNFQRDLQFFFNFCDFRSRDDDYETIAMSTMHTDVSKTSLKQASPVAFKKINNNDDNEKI
NPY Y2 blocker = NPY-Y2 (human) receptor antagonism | P49146 | NPY-Y2 expressing cells, antagonist mode | inhibition, % at 2.7 µM | hit rate 0.99% among 140,000; in the data active = inhibition above about 17%;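 also: 0% = vehicle with agonist challenge and 100% = reference antagonist with challenge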
NPY Y1 blocker = NPY-Y1 (human) receptor antagonism. P25929. HEK293-CNG Y1 cells, membrane potential fluorescence; NPY at EC95, then isoproterenol. inhibition, % at 3.6 µM. hit rate 1% among 200,000. AID 1040;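 active = inhibition above the campaign mean inhibition of all tested compounds plus 3 SD, cut at about 20% in these data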;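 also: 0% = DMSO wells given NPY plus isoproterenol and 100% = isoproterenol alone without NPY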
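Benchmarks – high control isoproterenol alone, low control NPY with isoproterenol · Material – HEK293 Y1/CNG channel cell line · Times – dye 3 h, compound 60 min room temperature, stimulation 45 min · Probe or stimulus – NPY (25 nM), isoproterenol (1 µM), Ro 20-1724 (25 µM) · Evaluation – % inhibition of NPY effect · Signal – fluorescence, membrane potential probe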
S1P4 antag = human S1P4 receptor antagonism; O95977; S1P4-expressing cells, antagonist mode, reporter read-out; inhibition, % at 4.98 µM; hit rate 0.26% among 220,000; AID 1510; in the data active = inhibition above about 29%;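 also: 0% = wells stimulated with agonist and 100% = vehicle wells without agonist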
NPY1 antag ctr = human NPY-Y1 antagonism in NPY-Y2 counter-screen | shares compounds with NPY Y2 blocker | cell-based NPY-Y1 antagonism counterscreen | inhibition, % at 3.6 µM | hit rate 19% among 710 | AID 1256; in the data active = inhibition above about 20%;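 also: cells challenged with NPY then isoproterenol with cAMP sensed through a CNG channel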
NPY2 antag conf = confirmation of human neuropeptide Y receptor Y2 antagonists; shares compounds with NPY Y2 blocker; HEK293 NPY-Y2 CNG channel, membrane potential fluorescence; inhibition, % at 2.8 µM; hit rate 32% among 710;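 active = mean inhibition of triplicate wells above the hit cutoff set in the primary screen, cut at about 17% in these data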;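 also: 0% = DMSO with NPY challenge and 100% = BIIE0246 high control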
* hit, by the source's call; . = no result given.

SMILES | S1P4 agonist | NPY2 pot ag | NPY-Y1 PAM-ag | NPY Y2 blocker | NPY Y1 blocker | S1P4 antag | NPY1 antag ctr | NPY2 antag conf
CCc1cc(C(=O)Cc2nc3ccccc3s2)c(O)cc1OCC(=O)O | -0.1 | -5.5 | 16.6 | . | . | -1.9 | . | .
Cc1cc(C)c2c(=O)[nH]c(SCC(=O)Nc3ccccc3)nc2n1 | -0.2 | -7.5 | -7.5 | 18.7* | -0.6 | 5.1 | 1.4 | 5.0
CCCCNC(=O)CN1C(=O)C(CC)Oc2ccc(Cl)cc21 (centres undefined) | 0.9 | -22.9 | -28.3 | 22.5* | 17.1 | 7.5 | 7.0 | 6.9
Cc1cccc(CSc2ncccc2C(=O)O)c1 | 0.8 | -22.1 | -38.1 | 8.7 | 5.3 | -9.7 | . | .
COc1cc(CNC2CCCC2)cc(Cl)c1OCc1ccccc1Cl | 7.2 | -5.1 | -17.0 | 3.3 | -5.3 | -9.9 | . | .
CO/N=C(/CS(=O)Cc1ccc(Cl)cc1)c1ccc(Cl)cc1 (centres undefined) | -1.2 | -16.1 | 5.3 | 18.1* | 13.8 | 1.3 | 9.9 | 3.1
Cc1ccc(C(=O)NC2CCc3ccccc3C2=O)cc1 (centres undefined) | 2.4 | 5.1 | 10.8 | . | 4.5 | -22.6 | . | .
Cc1cccc(OCc2nc(C#N)c(NCc3ccc4c(c3)OCO4)o2)c1 | -1.2 | -22.9 | -31.7 | 26.8* | 12.1 | -7.8 | 14.7 | 13.0
Cc1cc(C)c(NC(=O)COC(=O)CSc2ccc(Br)cc2C)c(C)c1 | 0.3 | 1.0 | 2.5 | 17.6* | 6.2 | 3.5 | 5.7 | 6.8
Cc1cc(C=C(C#N)C#N)c(C)n1-c1ccccc1 | 0.7 | -17.2 | -15.0 | 5.6 | 5.2 | -0.1 | . | .
O=C(Nc1ccccc1F)Nc1ccccc1N1CCCCC1 | -1.8 | -3.8 | -6.6 | . | . | -2.5 | . | .
COc1cc(OC)cc(C(=O)N[C@H](C(=O)Nc2cccc(S(=O)(=O)N3CCCC3)c2)C(C)C)c1 | -0.7 | -9.6 | -19.3 | . | . | -23.7 | . | .
COc1ccc(OCC(=O)Nc2cccc3cccnc23)cc1 | -1.1 | -4.1 | -10.3 | 48.4* | 12.5 | -3.9 | 11.2 | 23.6*
CCN(CC)S(=O)(=O)c1ccc(C(=O)NC(=S)N(CCC#N)Cc2cccnc2)cc1 | 1.0 | -6.4 | 15.6 | . | 1.9 | -5.2 | . | .
Cc1cc(OCC(=O)O/N=C(\N)c2ccccc2)ccc1Cl | -1.4 | -4.1 | -9.5 | 19.1* | 9.6 | -19.0 | 6.6 | 9.8
Cc1cccn2c(=O)c(/C=N/O)c(N3CCOCC3)nc12 | 1.0 | 4.9 | 4.4 | . | 6.6 | -12.8 | . | .
COc1ccc(OCCNc2cc(N3CCCCC3)ccc2[N+](=O)[O-])cc1 | 1.0 | -6.8 | -12.2 | 17.5* | 6.8 | -8.4 | 4.3 | 7.1
O=C(c1ccc(S(=O)(=O)N2CCOCC2)cc1)N1CCOCC1 | 0.9 | -23.6 | -8.4 | . | 6.8 | 8.6 | . | .
Cc1ccc(-c2nn3c(C)nnc3c3ccccc23)cc1S(=O)(=O)NC(C)c1ccccc1 (centres undefined) | 0.4 | -25.6 | -7.7 | 17.6* | 4.3 | -14.3 | 11.5 | 19.1*
CCc1cccc(CC)c1NC(=O)c1ccccc1CCc1ccccc1 | -1.4 | -6.2 | -48.4 | 18.7* | 2.0 | -4.0 | 28.2* | 16.9
O=C(Nc1ccc2c(c1)OCO2)N1CCOCC1 | 1.1 | 4.2 | -16.2 | 4.0 | -4.0 | -20.2 | . | .
O=C(Nc1cccn(Cc2c(Cl)cccc2Cl)c1=O)c1c(Cl)cccc1Cl | 0.6 | 10.9 | 4.0 | 20.2* | 9.1 | -5.2 | 12.2 | 8.8
Cc1ccc(-c2nnn(CC(=O)N(Cc3cccs3)C(C(=O)NC(C)(C)C)c3ccco3)n2)o1 (centres undefined) | 0.9 | -1.9 | -33.5 | 6.9 | 12.2 | -0.3 | . | .
COC(=O)c1ccc(COC(=O)c2ccc(N(C)C)cc2)cc1 | 2.0 | -4.9 | -46.3 | 20.4* | 7.9 | -2.5 | 4.0 | 10.0
CC(=O)OCc1cc(-c2nc3ccccc3[nH]c2=O)nn1-c1ccc(Cl)cc1 | 1.5 | -4.1 | -11.0 | . | . | 0.4 | . | .
O=C(CSCc1c(Cl)cccc1Cl)Nc1ccccc1-c1ccccc1 | 0.6 | 2.7 | 10.4 | 37.5* | 11.5 | -4.5 | 11.9 | 24.1*
CN1C(=O)c2ccc(NC(=O)c3ccc(N4CCCCC4)c([N+](=O)[O-])c3)cc2C1=O | -1.4 | 15.8 | 2.0 | -1.3 | -1.1 | -12.2 | . | .
